# Measured values from different studies.
# Each line is one published result; the experiments were not run side by side.
Structure (SMILES),test,test system,conditions,quantity,value
C[C@H](C(=O)N[C@@H]1COc2ccccc2[C@H]1S(C)(=O)=O)c1ccc(F)cc1,metabolic stability,"rat, liver microsomes",1 µM,microsomal CLint,55 µL/min/mg
COc1ccc(Nc2nc(-c3ccccn3)nc3ccccc23)cc1,metabolic stability,"human, liver microsomes",,microsomal CLint,73 µL/min/mg
CC(C)CN(C[C@@H](O)[C@H](Cc1ccccc1)NC(=O)O[C@H]1CO[C@H]2OCC[C@H]21)S(=O)(=O)c1ccc(N)cc1,shake flask,PBS,pH 3,logD,2.98
Fc1ccc(Nc2c(-c3cc(Cl)ccn3)nc3ccccn23)cc1,metabolic stability,"rat, hepatocytes",,hepatocyte CLint,> 300 µL/min/10⁶ cells
c1cnc2ccc(Nc3nc(NC4CC4)c4nc[nH]c4n3)cc2c1,,"human, plasma","oral, 200 mg/m², patients",CL/F,80.9 L/h
Fc1cccc(Nc2nc(-c3ccccn3)nc3ccccc23)c1,metabolic stability,"human, liver microsomes",,microsomal CLint,81 µL/min/mg
CCOC(=O)C1=C(C)N/C(=C/c2cc(C)n(Cc3ccc(C(F)(F)F)cc3)c2C)C1=O,HPLC,,pH 7.4,chromatographic logD,3.5
COc1cc(C(=O)NC2CCN(C)CC2)c(F)cc1Nc1ncc(C(F)(F)F)c(Oc2cccc3c2C(=O)N(C)C3)n1,,"human, plasma","oral, 10 mg, multiple doses, once daily, patients",CL/F,20.8 L/h
c1ccc(-c2nc(N3CCCC3c3ccccn3)c3ccccc3n2)nc1 (stereo not shown),metabolic stability,"human, liver microsomes",,microsomal CLint,62 µL/min/mg
CC(C)(C)[Si](C)(C)OCCCN(c1ccc(F)cc1)c1c(-c2ccccn2)nc2ccccn12,metabolic stability,"rat, hepatocytes",,hepatocyte CLint,42 µL/min/10⁶ cells
Cc1cccc(N2CCN(c3nc(-c4ccccn4)nc4ccccc34)CC2)n1,metabolic stability,"human, liver microsomes",,microsomal CLint,165 µL/min/mg
CS(=O)(=O)CCC#N,,"human, plasma","oral, 1000 mg, single dose, fasted",CL/F,0.233 mL/min/kg
CCOC(=O)C1=C(C)N/C(=C/c2cc(C)n(-c3ccc(N4CCOCC4)cc3)c2C)C1=O,HPLC,,pH 7.4,chromatographic logD,2.8
Cc1ccc(C(=O)N(CCCN)[C@@H](c2oc3cc(Cl)ccc3c(=O)c2Cc2ccccc2)C(C)C)cc1,,"human, plasma","intravenous, 6 mg/m², single dose, patients, infusion",clearance,23.6 mL/min
c1ccc(-c2nc(N3CCC(c4ccccn4)C3)c3ccccc3n2)cc1 (stereo not shown),metabolic stability,"human, liver microsomes",,microsomal CLint,182 µL/min/mg
CCNCCCNC/C=C\CNCCCNCC,,"human, plasma","intravenous, 100 mg, patients, infusion",clearance,5510 mL/min
CN(C)C(=O)c1ccc(-c2c(-c3ccccn3)nc3n2CCC3)cc1,metabolic stability,"rat, hepatocytes",,hepatocyte CLint,< 1 µL/min/10⁶ cells
COc1ccccc1-c1nc(N2CCC(c3ccccn3)C2)c2ccccc2n1 (stereo not shown),metabolic stability,"human, liver microsomes",,microsomal CLint,69 µL/min/mg
CN(c1ccc(F)cc1)c1c(-c2ccc(F)cn2)nc2ccccn12,metabolic stability,"rat, hepatocytes",,hepatocyte CLint,> 300 µL/min/10⁶ cells
c1ccc(-c2nc(N3CCCCCC3)c3ccccc3n2)nc1,metabolic stability,"human, liver microsomes",,microsomal CLint,190 µL/min/mg
Fc1ccc(Nc2c(-c3ccccn3)nc3ccccn23)nc1,metabolic stability,"rat, hepatocytes",,hepatocyte CLint,18 µL/min/10⁶ cells
OC[C@H]1O[C@@H](c2ccc(Cl)c(Cc3ccc(O[C@H]4CCOC4)cc3)c2)[C@H](O)[C@@H](O)[C@@H]1O,,"human, urine","oral, 2.5 mg, single dose",renal clearance,29.1 mL/min
COc1ccc2nc(-c3cc(N(C)C)ccn3)c(N(C)c3ccc(F)cc3)n2c1,metabolic stability,"rat, hepatocytes",,hepatocyte CLint,> 300 µL/min/10⁶ cells
c1ccc(-c2nc(NCCn3cnc4ccccc43)c3ccccc3n2)nc1,metabolic stability,"human, liver microsomes",,microsomal CLint,150 µL/min/mg
COc1ccc2nc(-c3ccccn3)c(N(C)c3ccc(F)cc3)n2c1,metabolic stability,"rat, hepatocytes",,hepatocyte CLint,> 300 µL/min/10⁶ cells
Cc1c(C(=O)NN2CCCCC2)nc(-c2ccc(Cl)cc2Cl)n1-c1ccc(OCc2ccccc2)cc1,shake flask,aqueous buffer,pH 7.4,logD,> 5.3
CCCN(c1ccc(F)cc1)c1c(-c2ccccn2)nc2ccccn12,metabolic stability,"rat, hepatocytes",,hepatocyte CLint,110 µL/min/10⁶ cells
CCOc1ccc(Cc2cc([C@@H]3O[C@H](CO)[C@@H](O)[C@H](O)[C@H]3O)ccc2Cl)cc1,,"human, plasma","oral, multiple doses, steady state",CL/F,21.1 L/h
